The values that follow come from ChEMBL document CHEMBL1152646, “Synthesis, molecular docking and biological evaluation of metronidazole derivatives as potent Helicobacter pylori urease inhibitors” (Bioorg Med Chem, 2009).

Active and inactive are the calls of the source. The calls are words filed in the database; no cut-off is given here.

The target of assay [1] is Urease subunit alpha/Urease subunit beta (Helicobacter pylori (strain ATCC 700392 / 26695) (Campylobacterpylori)) (UniProt P69996+P14916). Kind of assay: Inhibition of Helicobacter pylori ATCC 43504 urease assessed as ammonia production at 1 mM after 3 hrs by indophenol method. A digest of the protocol:
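Crude urease from H. pylori ATCC 43504 grown 24 h at 37 °C microaerobically in brucella broth with 10% heat-inactivated horse serum; cells PBS-washed, stored at -80 °C, sonicated 60 s in water with protease inhibitors, extract mixed 1:1 with glycerol. Enzyme (4 U) preincubated 3 h at room temperature with compound; ammonia measured by indophenol method; percent inhibition.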

Assay [2] has as its target Urease subunit alpha/Urease subunit beta (Helicobacter pylori (strain ATCC 700392 / 26695) (Campylobacterpylori), UniProt P69996). Kind of assay: Inhibition of Helicobacter pylori ATCC 43504 urease assessed as ammonia production after 3 hrs by indophenol method. A digest of the protocol:
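Crude urease came from H. pylori grown 24 h at 37 °C, microaerobic, in brucella broth with 10% heat-inactivated horse serum. Cells were PBS-washed, frozen at -80 °C, sonicated 60 s in water with protease inhibitors, and mixed 1:1 with glycerol. Enzyme (4 U) and compound were preincubated at room temperature. Percent inhibition was screened at 1 mM; IC50 came from dose–response curves (≥3 experiments, mean S.D.).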

Chain of Urease subunit alpha/Urease subunit beta (Helicobacter pylori (strain ATCC 700392 / 26695) (Campylobacterpylori)) (P14916 whole entry, looked up): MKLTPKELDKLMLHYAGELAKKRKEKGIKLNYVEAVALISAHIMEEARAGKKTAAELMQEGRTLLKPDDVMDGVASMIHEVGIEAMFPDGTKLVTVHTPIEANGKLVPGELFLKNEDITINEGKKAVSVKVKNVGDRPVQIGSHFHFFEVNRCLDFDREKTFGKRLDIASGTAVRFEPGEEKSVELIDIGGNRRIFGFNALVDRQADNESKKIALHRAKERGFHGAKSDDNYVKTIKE
Chain of Urease subunit alpha/Urease subunit beta (Helicobacter pylori (strain ATCC 700392 / 26695) (Campylobacterpylori)) (P69996 whole entry, looked up): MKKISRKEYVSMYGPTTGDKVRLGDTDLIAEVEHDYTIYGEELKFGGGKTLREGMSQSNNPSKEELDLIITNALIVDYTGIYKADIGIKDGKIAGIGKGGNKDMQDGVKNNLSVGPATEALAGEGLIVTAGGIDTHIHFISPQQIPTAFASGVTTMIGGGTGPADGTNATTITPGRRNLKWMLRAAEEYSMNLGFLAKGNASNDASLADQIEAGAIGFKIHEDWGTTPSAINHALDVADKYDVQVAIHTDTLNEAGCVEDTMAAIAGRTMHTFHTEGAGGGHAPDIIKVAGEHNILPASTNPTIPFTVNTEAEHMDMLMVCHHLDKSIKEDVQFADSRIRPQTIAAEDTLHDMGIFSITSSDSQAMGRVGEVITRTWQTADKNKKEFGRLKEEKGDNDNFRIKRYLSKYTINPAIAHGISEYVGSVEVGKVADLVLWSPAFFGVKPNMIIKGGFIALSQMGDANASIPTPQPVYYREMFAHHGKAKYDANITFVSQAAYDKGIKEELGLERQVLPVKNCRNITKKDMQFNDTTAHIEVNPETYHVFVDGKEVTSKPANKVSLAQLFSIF
Chain of Urease subunit alpha/Urease subunit beta (P69996 whole entry): as the sequence (P69996 whole entry, looked up) above
Chain of Urease subunit alpha/Urease subunit beta (P14916 whole entry, further chain): as the sequence (P14916 whole entry, looked up) above

Turning to `Cc1ncc([N+](=O)[O-])n1CCOc1c(Br)cc(Br)cc1C(=O)O`, in assay [1], the inhibition was 56.1%.
The same measure, in the same setting: with `Cc1ccc(C(=O)O)c(OCCn2c([N+](=O)[O-])cnc2C)c1` the entry was “inactive”; with `Cc1ncc([N+](=O)[O-])n1CCOC(=O)c1ccc(Cl)cc1OCCn1c([N+](=O)[O-])cnc1C`, 82.2%.
With `Cc1ccc(OCCn2c([N+](=O)[O-])cnc2C)c(C(=O)OCCn2c([N+](=O)[O-])cnc2C)c1`, the inhibition in assay [1] was found to be 48.4%.
Regarding `Cc1ncc([N+](=O)[O-])n1CCOc1cc(N)ccc1C(=O)O`, the inhibition in assay [1] stood at 38.3%.
`Cc1ncc([N+](=O)[O-])n1CCOC(=O)c1cc(Cl)ccc1OCCn1c([N+](=O)[O-])cnc1C`: the IC50 in assay [2] came out at 12 µM. Besides, the inhibition in assay [1] was 95.3%.
Regarding `Cc1ncc([N+](=O)[O-])n1CCOc1c(Cl)cc(Cl)cc1C(=O)O`, in assay [1], the inhibition was determined as 56.8%.
The same measure, in the same setting: with `Cc1cccc(C(=O)OCCn2c([N+](=O)[O-])cnc2C)c1OCCn1c([N+](=O)[O-])cnc1C` the figure was 42.1%.
Still for that read-out and setting: with `Cc1ncc([N+](=O)[O-])n1CCOC(=O)c1cc(S(=O)(=O)O)ccc1OCCn1c([N+](=O)[O-])cnc1C` the figure was 61.2%; with `Cc1ccc(C(=O)OCCn2c([N+](=O)[O-])cnc2C)c(OCCn2c([N+](=O)[O-])cnc2C)c1`, 38.3%; with `Cc1ncc([N+](=O)[O-])n1CCO`, “inactive”.
On the same count and under the same terms, with `Cc1ncc([N+](=O)[O-])n1CCOC(=O)c1cc(I)ccc1OCCn1c([N+](=O)[O-])cnc1C` the figure was 78.7%.
In the case of `Cc1ncc([N+](=O)[O-])n1CCOc1c(I)cc(I)cc1C(=O)O`, the inhibition in assay [1] worked out at 53.9%.
Regarding `Cc1ccc(S(=O)(=O)OCCn2c([N+](=O)[O-])cnc2C)cc1`, the inhibition in assay [1] was 78.1%.
With `Cc1ncc([N+](=O)[O-])n1CCOC(=O)c1cc(Br)ccc1OCCn1c([N+](=O)[O-])cnc1C`, in assay [2], the IC50 turned out to be 26 µM. Moreover, the inhibition in assay [1] was determined as 93.9%.
